Reference: article PMC8494022 (Chemical Science, 2021)

Experiments:
[1] = system: CT26 cells; experiment: Cellular uptake of FITC-labeled albumin with endocytosis inhibitors; type: cell-based, murine (Balb/c); details: 1 h inhibitor pretreatment, uptake after 3 h
[2] = Reduction kinetics with ascorbic acid by NMR; type: physicochemical; details: 100 μM, ascorbic acid 10 eq., cell-free, pD 7.4, 37°C
[3] = cited from earlier work
[4] = system: CT26 cells; experiment: Cellular platinum uptake determined by ICP-MS; type: cell-based, murine (Balb/c); details: MβCD, CHP, EIPA 1 h pretreatment, uptake after 3 h
[5] = system: CT26 cells; experiment: Cytotoxicity, MTT-based cell viability assay; set-up: species or system murine (Balb/c)
Outline: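 MTT-based viability of CT26 cells after 72 h drug exposure, alone or with 100 μM ascorbic acid co-treatment. Values are means ± SD of one representative experiment run in triplicates.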

[6] = system: CT26 tumors; experiment: Allograft anticancer activity experiments; type: in vivo; details: CT26-bearing BALB/c mice
Outline: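 CT26 allografts in immune-competent BALB/c mice; test compounds and oxaliplatin given i.v. twice weekly for two weeks at doses equimolar to 9 mg kg−1 oxaliplatin. Body weight was followed. Tumor growth is reported as mean ± SEM and compared by two-way ANOVA. Overall survival was plotted as Kaplan–Meier curves and compared by log-rank test with Mantel–Cox posttest.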

[7] = system: CT26 tumors; experiment: Histological evaluation of treated tumors; type: in vivo, Balb/c mice; details: tumors day 12, H&E-stained
Outline: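 CT26-bearing BALB/c mice dosed i.v. twice weekly for two weeks, equimolar to 9 mg kg−1 oxaliplatin. Tumors were collected on day 12, 24 h after the last dose. Apoptotic and mitotic cells were counted in H&E sections. Percentages of cleaved caspase-3-positive and Ki-67-positive cells were scored by image analysis. One-way ANOVA with Dunnett's test.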

[8] = Pharmacokinetic of single dose in serum; type: in vivo, Balb/c mice
Outline: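 Naive BALB/c mice (n = 4 per group) received a single i.v. dose equimolar to 9 mg kg−1 oxaliplatin. Serum was sampled between 0.08 h and 336 h, and serum versus blood clot was compared at 24 h. Platinum was quantified by ICP-MS and used for concentration–time curves, AUC and terminal elimination half-life.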

CCN(c1nc(N)c(C(=O)NC(=N)N)nc1Cl)C(C)C [EIPA, 5-(N-ethyl-N-isopropyl)amiloride]
impact on uptake of FITC-labeled albumin [1]: had no impact on albumin uptake

CC(=O)[O][Pt]([NH2])([Cl])([Cl])([NH]C1CCCCC1)[O]C(C)=O [Satraplatin, satraplatin]
time to complete reduction [2]: < 24 h

COc1cccc2c1C(=O)c1c(O)c3c(c(O)c1C2=O)C[C@@](O)(/C(CO)=N/NC(=O)CCCCCN1C(=O)C=CC1=O)C[C@@H]3O[C@H]1C[C@H](N)[C@H](O)[C@H](C)O1 [aldoxorubicin]
in vivo elimination half-life [3]: 2.3 h
time at which tumor accumulation reached a plateau ([3]; no further increase during the next 24 h): 2 h

COc1cccc2c1C(=O)c1c(O)c3c(c(O)c1C2=O)C[C@@](O)(C(=O)CO)C[C@@H]3O[C@H]1C[C@H](N)[C@H](O)[C@H](C)O1 [doxorubicin]
concentration in blood, share of the initial amount ([3]; 15 min after i.v. injection): less than 2%
in vivo elimination half-life [3]: in the order of minutes

O=C1[O][Pt]2([NH][C@@H]3CCCC[C@H]3[NH]2)[O]C1=O [oxaliplatin]
impact of endocytosis inhibitors on cellular drug uptake [4]: neither accumulation of oxaliplatin nor KP2157 were affected by endocytosis inhibition
impact of ascorbic acid co-treatment on activity (cell viability) ([5]; 100 μM AA, 72 h): no relevant impact
IC50 ([5]; after 72 h): ~3.5 µM
impact on tumor growth ([6]; i.v. twice a week for two weeks, equimolar to 9 mg kg−1 oxaliplatin): significant activity
day at which treated tumors progressed again ([6]; same scheme): ~15 days
change of mitotic cells [7]: significant increase of mitotic cells
serum concentration at first sampling time point relative to KP2156 ([8]; 5 min, equimolar application): drastically lower than for KP2156
total clearance relative to KP2156 ([8]; single i.v. dose): at least one order of magnitude higher than that of KP2156
terminal elimination half-life (t ½) ([8]; single i.v. dose equimolar to 9 mg kg−1 oxaliplatin): 32.5 h

methyl-β-cyclodextrin [MßCD]
impact on uptake of FITC-labeled albumin [1]: significantly reduced
